Assay outcomes (PubChem BioAssay)
Most compounds without a hit are left out; they make up all but 2.6% or so of the library.
esBAF inh = blocks esBAF chromatin remodeling in mouse ES cells; Bmi1-luciferase knock-in reporter, 24 h; 100% = twice the neutral-well signal; reporter increase, % at 12.5 µM; hit rate 2% among 350,000; AID 602393; in the data active = activation above about 40%;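 note: 0% = median of the plate's neutral control wells and 100% = double that signal; a rise in the Bmi1 reporter signal indicates esBAF inhibition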
ASAP1 GAP inh = blocks human ASAP1-stimulated Arf1 GTP hydrolysis; hit rate 0.19% among 360,000; GDP FP detection; inhibition, % at 16.5 µM; in the data active = inhibition above about 25%;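 note: 0% = vehicle with enzyme and substrate and 100% = no enzyme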
Target sequence (Q9ULH1 325-724 limits assumed): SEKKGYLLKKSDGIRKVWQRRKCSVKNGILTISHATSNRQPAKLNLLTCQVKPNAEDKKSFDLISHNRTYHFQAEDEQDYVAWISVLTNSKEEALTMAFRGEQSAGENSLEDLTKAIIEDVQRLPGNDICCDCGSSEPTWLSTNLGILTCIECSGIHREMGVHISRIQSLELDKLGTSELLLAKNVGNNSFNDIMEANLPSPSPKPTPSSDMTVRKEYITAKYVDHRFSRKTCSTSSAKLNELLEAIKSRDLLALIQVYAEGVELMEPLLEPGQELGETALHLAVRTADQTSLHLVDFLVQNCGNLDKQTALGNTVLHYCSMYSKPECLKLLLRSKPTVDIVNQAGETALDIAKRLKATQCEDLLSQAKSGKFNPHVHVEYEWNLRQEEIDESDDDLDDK
SMARCA2 activ = increases SMARCA2 function in MMTV reporter cells; MG213 cells, MMTV-luciferase reporter, dexamethasone, overnight; activation, % at 9.1 µM; hit rate 1% among 370,000; in the data active = activation above about 7.8%;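 note: 0% = vehicle wells and 100% = reference activator wells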
ARFGAP1 inh = inhibitors of rat ARFGAP1; hit rate 0.26% among 360,000; inhibition, % at 16.5 µM; Q62848; Arfgap1-stimulated ARF1 GTP hydrolysis, GDP FP detection;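 active = inhibition above a per-plate limit, mean inhibition of low control wells plus 3 SD, cut at about 25% in these data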;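 note: 0% = DMSO wells with enzyme and 100% = wells lacking Arfgap1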
Target sequence (Q62848 1-136 limits assumed): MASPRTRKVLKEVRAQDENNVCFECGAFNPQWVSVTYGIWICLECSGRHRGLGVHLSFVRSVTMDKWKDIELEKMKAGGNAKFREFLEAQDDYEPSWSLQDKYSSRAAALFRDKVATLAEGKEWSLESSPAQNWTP
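Assay system: purified rat His6-Arfgap1 residues 1-136 (GAP domain); Reagent: human Δ17 ARF1 bound to GTP; Dosing: 16.5 µM single point, 1.26% DMSO; Times: GTP hydrolysis reaction 2 h at 25 °C; Signal: FP, GDP Alexa 633 tracer displaced from anti-GDP antibody, 620/688 nm; Measure: % inhibition from polarization.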
An asterisk follows results filed as active.

Results for Oc1ccccc1/C=N/NC(=S)NC1CC2CC1C1C=CCC21 (configuration not stated) ?
esBAF inh: 56.8*; ASAP1 GAP inh: -7.9; SMARCA2 activ: -0.5; ARFGAP1 inh: 5.9

How did COc1ccccc1CN1[C@@H](CO)[C@@H]2c3ccccc3N(C(=O)c3ccc(F)cc3)C[C@@H]21 do in these assays?
esBAF inh: -2.2

What do the screens show for `CCOC(=O)c1c(C)[nH]c(C(=O)OCc2ccc(F)cc2)c1C`?
esBAF inh: 49.2*; ASAP1 GAP inh: -1.9; SMARCA2 activ: 3.2; ARFGAP1 inh: -3.9

What do the screens show for `COc1ccc(NC(=O)N2CCCCN3[C@H](CO)[C@@H](c4ccc(C#CCC(C)C)cc4)[C@@H]3C2)cc1`?
esBAF inh: -12.0

What do the screens show for `C/C(=N\NC(=O)c1cccs1)c1ccc2c(c1)OCO2`?
ASAP1 GAP inh: -2.0; SMARCA2 activ: 4.0; ARFGAP1 inh: -1.5

What do the screens show for `O=C(CSc1ccccc1)Nc1ccc2sccc2c1`?
esBAF inh: 9.9; ASAP1 GAP inh: 1.1; SMARCA2 activ: 5.5; ARFGAP1 inh: -7.5

Results for CCn1c(=NC(=O)c2ccco2)sc2cccc(F)c21 ?
esBAF inh: 69.8*; ASAP1 GAP inh: -2.8; SMARCA2 activ: 5.1; ARFGAP1 inh: -0.2

What do the screens show for `COc1ccc(-c2cc3ccc(OCC(C)=O)cc3oc2=O)cc1OC`?
esBAF inh: 46.7*; ASAP1 GAP inh: -2.4; SMARCA2 activ: 6.4; ARFGAP1 inh: -4.7

Results for COc1ccccc1/C=N/n1c(N)c(S(=O)(=O)c2cccs2)c2nc3ccccc3nc21 ?
esBAF inh: 41.4*; ASAP1 GAP inh: 14.1; SMARCA2 activ: -2.1; ARFGAP1 inh: 7.0

Results for COc1ccc(C2=Cc3ccc(OC(C)=O)cc3OC2)cc1 ?
esBAF inh: 78.3*; ASAP1 GAP inh: -13.6; SMARCA2 activ: 6.5; ARFGAP1 inh: -6.9

Results for O=C(NCCc1ccccc1)c1cccc([N+](=O)[O-])c1 ?
esBAF inh: 56.3*; ASAP1 GAP inh: -1.9; SMARCA2 activ: 1.7; ARFGAP1 inh: 11.4

How did O=C(C[C@H]1CC[C@H]2[C@@H](COC[C@@H](O)CN2Cc2cccc(F)c2)O1)NCc1cccc(F)c1 do in these assays?
esBAF inh: 1.5

What do the screens show for `O=C(Nc1cccc(-c2ccc(N3CCOCC3)nn2)c1)c1ccccc1`?
esBAF inh: 34.5; ASAP1 GAP inh: 10.7; SMARCA2 activ: 7.7; ARFGAP1 inh: -3.0

Results for C[C@H]1CN([C@@H](C)CO)C(=O)c2cc(-c3cccc(C#N)c3)cnc2O[C@H]1CN(C)Cc1ccc(F)cc1 ?
esBAF inh: -2.2

Results for CC(=NNC(=O)c1cccs1)c1ccc2c(c1)OCCO2 ?
esBAF inh: 47.3*; ASAP1 GAP inh: -16.8; SMARCA2 activ: 5.0; ARFGAP1 inh: -4.3

Results for CN(C)c1cccc(C(=O)NN2C(=O)NC3(CCCCC3)C2=O)c1 ?
esBAF inh: 42.7*; ASAP1 GAP inh: -10.7; SMARCA2 activ: 3.3; ARFGAP1 inh: -5.0

What do the screens show for `CC(=O)c1cnc2c(-c3ccc(Cl)cc3)cnn2c1C`?
esBAF inh: 75.2*; ASAP1 GAP inh: -8.6; SMARCA2 activ: -4.3; ARFGAP1 inh: -0.8

What do the screens show for `O=C(CC(F)(F)F)N1C[C@H]2[C@@H](c3ccccc31)[C@@H](CO)N2C(=O)Cc1cccnc1`?
esBAF inh: -0.9

What do the screens show for `COc1ccccc1-c1cn(CC[C@H]2CC[C@@H](NC(=O)c3ccccc3F)[C@H](CO)O2)nn1`?
esBAF inh: 5.5

Results for CC(C)NC(=O)N[C@H]1CC[C@H](CCN)O[C@@H]1CO ?
esBAF inh: 0.6

How did O=C(Nc1ccc2c(c1)CCC2)c1ccc(F)c(S(=O)(=O)N2CCOCC2)c1 do in these assays?
ASAP1 GAP inh: 9.2; SMARCA2 activ: -1.4; ARFGAP1 inh: -4.4

What do the screens show for `COc1cc(/C=N/NC(=O)c2cccc([N+](=O)[O-])c2)ccc1OCc1ccccc1`?
esBAF inh: 42.9*; ASAP1 GAP inh: 8.5; SMARCA2 activ: -3.5; ARFGAP1 inh: -13.0

How did C[C@H](CO)N1C[C@H](C)[C@@H](CN(C)C(=O)Nc2ccc(F)cc2)Oc2ccc(NC(=O)CCN3CCOCC3)cc2C1=O do in these assays?
esBAF inh: -2.3

Results for COc1ccc(OCc2cc(C(=O)N(C)Cc3cc(C4CC4)n[nH]3)no2)c(Cl)c1 ?
esBAF inh: 68.2*; ASAP1 GAP inh: -1.8; SMARCA2 activ: 4.7; ARFGAP1 inh: 1.9

What do the screens show for `COc1ccccc1C(=O)Nc1nnc(-c2ccc(F)cc2)s1`?
esBAF inh: 51.7*; ASAP1 GAP inh: -1.2; SMARCA2 activ: 0.5; ARFGAP1 inh: 5.4

Results for Cc1ccc(Nc2nc(COC(=O)C3CC3)cs2)cc1 ?
esBAF inh: 48.5*; ASAP1 GAP inh: 1.0; SMARCA2 activ: 2.9; ARFGAP1 inh: 8.4

What do the screens show for `COc1cc(/C=N/NC(=O)CC2(C)OCCCO2)ccc1OCc1ccccc1`?
esBAF inh: 42.4*; ASAP1 GAP inh: 19.1; SMARCA2 activ: 2.0; ARFGAP1 inh: 0.0

What do the screens show for `CCOC(=O)c1c(C)[nH]c(C(=O)OCC(=O)c2ccccc2)c1C`?
esBAF inh: 44.7*; ASAP1 GAP inh: -2.7; SMARCA2 activ: 5.2; ARFGAP1 inh: -2.0

What do the screens show for `Cc1ccsc1/C=N/N1CCN(c2ccccc2)CC1`?
esBAF inh: 48.5*; ASAP1 GAP inh: 9.5; SMARCA2 activ: 3.6; ARFGAP1 inh: 4.3

Results for O=C(/C=C\Nc1ccc2c(c1)OCO2)c1ccc(Cl)s1 ?
esBAF inh: 51.9*; ASAP1 GAP inh: 9.8; SMARCA2 activ: 2.3; ARFGAP1 inh: 5.9

Results for CCCC(=O)Nc1ccc2c(c1)C(=O)N(C)C[C@@H](OC)[C@H](C)CN(CC1CCCC1)[C@@H](C)CO2 ?
esBAF inh: -0.2

What do the screens show for `c1cc2c(cc1CNc1ccc(N3CCOCC3)cc1)OCO2`?
esBAF inh: 68.8*; ASAP1 GAP inh: 5.0; SMARCA2 activ: 0.7; ARFGAP1 inh: -1.9

How did COc1ccc(/C(N)=N/OC(=O)c2cccc([N+](=O)[O-])c2)cc1 do in these assays?
esBAF inh: 64.1*; ASAP1 GAP inh: -11.0; SMARCA2 activ: 2.7; ARFGAP1 inh: 5.6

How did CN1C(=O)c2cc(NC(=O)c3ccc(C#N)cc3)ccc2OC[C@H]2O[C@@H](CC(=O)Nc3cc(F)ccc3F)CC[C@@H]21 do in these assays?
esBAF inh: 5.8

Results for C/C=C/c1ccc2c(c1)O[C@@H](CN(C)Cc1ccc(C(=O)O)cc1)[C@@H](C)CN([C@H](C)CO)S2(=O)=O ?
esBAF inh: 4.0

Results for CCNc1oc(COc2cccc(C)c2)nc1C#N ?
esBAF inh: 45.2*; ASAP1 GAP inh: 7.8; SMARCA2 activ: -2.5; ARFGAP1 inh: 15.4

What do the screens show for `CCOC(=O)CN1C(=O)C(O)(CC(=O)c2cccc(OC)c2)c2ccccc21` (configuration not stated)?
esBAF inh: 1.9; ASAP1 GAP inh: 12.3; SMARCA2 activ: 1.3; ARFGAP1 inh: 26.2*

Results for Cc1ccc(NC(=O)c2nc3nccc(C)n3n2)cc1S(=O)(=O)N1CCCCC1 ?
esBAF inh: 44.6*; ASAP1 GAP inh: 1.7; SMARCA2 activ: -0.7; ARFGAP1 inh: -6.4

Results for CC(=O)c1c(C)[nH]c(C(=O)OCC(=O)N2CCc3ccccc32)c1C ?
esBAF inh: 54.5*; ASAP1 GAP inh: 7.0; SMARCA2 activ: 1.5; ARFGAP1 inh: -4.5
